Usually koff stands for the first-order rate constant of dissociation. Lower therefore signals slow dissociation. Broadly, the kon is a measure of how fast the partners come together. Higher therefore signals fast association. Usually stoichiometry N stands for the number of molecules, sites or subunits per partner or assembly.

Experimental findings from PMC4899269 (Structure (London, England : 1993), 2016) are described below.

Where no end group is shown, it is not given here.

The test system of one test is JAK1 FERM–SH2. The test is described as follows: Co-purification and size exclusion chromatography of JAK1/receptor complexes. It is filed as binding, human. As to conditions: large scale co-expression, Ni-IMAC, TEV cleavage, SDS-PAGE. Summed up: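 His-JAK1 FERM–SH2 (G35–K559) co-expressed in insect cells with one of two GST-tagged partners, co-infected at 1:1 viral ratio: GST-IFNLR1 (K250–T299), or a chimera of IFNLR residues K250–R260 fused to IL-10RA K264–K303. Lysates purified by Ni-IMAC then SEC. Complex fractions TEV-cleaved and put through a second SEC round.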

Test [1] has as its target human JAK1 FERM–SH2 (as used in BioLayer Interferometry) (human, UniProt P23458 35-559). As to the kind of experiment: BLI.
In another test the target is JAK1 FERM–SH2 I240L (human, UniProt P23458 35-559, Ile240 to leucine). The test is described as follows: BLI. In general terms: BLI is a label-free optical method that tracks binding on a fibre tip over time.
The next test addresses JAK1 FERM–SH2 I240F (human, UniProt P23458 35-559, Ile240 to phenylalanine). The test is described as follows: BLI.
The target of test [2] is human JAK1 FERM–SH2 (residues 35–559), His tag released with TEV (human, UniProt P23458 35-559). As to the kind of experiment: SEC-MALS. A general note: Size exclusion chromatography separates by hydrodynamic size, large species first.
Chain of human JAK1 FERM–SH2 (residues 35–559), His tag released with TEV (P23458 35-559): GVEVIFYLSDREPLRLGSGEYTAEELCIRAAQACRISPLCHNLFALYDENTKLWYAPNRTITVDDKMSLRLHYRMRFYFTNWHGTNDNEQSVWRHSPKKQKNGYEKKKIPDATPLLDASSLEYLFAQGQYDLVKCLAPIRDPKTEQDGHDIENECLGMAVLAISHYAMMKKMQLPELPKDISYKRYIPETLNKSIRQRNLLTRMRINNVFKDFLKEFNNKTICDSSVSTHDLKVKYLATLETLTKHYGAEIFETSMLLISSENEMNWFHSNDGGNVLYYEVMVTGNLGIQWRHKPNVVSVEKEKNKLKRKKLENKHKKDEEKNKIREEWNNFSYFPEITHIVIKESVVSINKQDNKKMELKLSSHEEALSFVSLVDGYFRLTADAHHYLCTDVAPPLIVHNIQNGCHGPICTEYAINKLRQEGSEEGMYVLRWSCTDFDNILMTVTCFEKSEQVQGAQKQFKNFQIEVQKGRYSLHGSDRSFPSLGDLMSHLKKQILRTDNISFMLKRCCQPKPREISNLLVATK

Chain of human JAK1 FERM–SH2 (as used in BioLayer Interferometry) (P23458 35-559): as above
Chain of JAK1 FERM–SH2 I240L (P23458 35-559 I240L): as the sequence (P23458 35-559) above, with I206L counted along it
Chain of JAK1 FERM–SH2 I240F (P23458 35-559 I240F): as the sequence (P23458 35-559) above, with I206F counted along it

With “IL10RA: GST-tagged human receptor cytoplasmic fragment with putative box1 and box2 motifs ({GST}-QLYVRRRKKLPSVLLFKKPSPFIFISQRPSPETQDTIHPLDEEAFLK)”, the “complex formation with JAK1 on purification / SEC (in words)” value with JAK1 FERM–SH2 is reported as “formed a stable complex with JAK1”.
On to “box2 fragment of IFNLR1: GST-tagged fragment of IFNLR1 containing box2 sequences (residues 270–299) ({GST}-SGHTHPVATFQPSRPESVNDLFLCPQKELT)”, for which the “complex formation with JAK1 on purification / SEC (in words)” value with JAK1 FERM–SH2 was “did not co-purify with JAK1”.
On to “peptide containing IFNLR1 box1 and box2: GST-tagged IFNLR1 box1/box2 fragment (residues 250–299), co-expressed with JAK1 ({GST}-KTLMGNPWFQRAKMPRALDFSGHTHPVATFQPSRPESVNDLFLCPQKELT)”, for which the “complex formation with JAK1 on purification / SEC (in words)” value with JAK1 FERM–SH2 is recorded as “form a stable complex with JAK1”.
Consider KTLMGNPWFQRAKMPRALDFS (peptide, UniProt Q8IU57 250-270, looked up, also: biotin, position not given here) [biotinylated IFNLR1 box1 peptide (residues 250–270)], for which, in test [1], the off-rate constant (koff) came to 0.089 s⁻¹ and the kon came out at 72500 M⁻¹ s⁻¹. Besides, the binding result with JAK1 FERM–SH2 I240L is given as “binds”. Further, the binding result in the test with JAK1 FERM–SH2 I240F is recorded as “binds”.
For KTLMGNPWFQRAKMPRALDFSGHTHPVATFQPSRPESVNDLFLCPQKELT (peptide, UniProt Q8IU57 250-299, looked up, also: biotin, position not given here) [biotinylated IFNLR1 box1/box2 peptide (residues 250–299)], in test [1], the koff was 0.00355 s⁻¹ and the kon turned out to be 50400 M⁻¹ s⁻¹.
For KTLMGNPWFQRAKMPRALDFSGHTHPVATFQPSRPESVND (peptide, UniProt Q8IU57 250-289, looked up, also: biotin, position not given here) [biotinylated IFNLR1 box1Δbox2 peptide (residues 250–289)] the same measures were 0.0544 s⁻¹ and 34600 M⁻¹ s⁻¹.
Take KTLMGNPWFQRAKMPRALDFSGHTHPVATFQPSRPESVNDLFLCPQKELT (peptide, UniProt Q8IU57 250-299, looked up) [IFNLR1 box1/box2 peptide (residues 250–299), GST released with TEV]: in test [2], the “stoichiometry N” value turned out to be 1.
